ChEMBL document CHEMBL1131528, “Effect of steroids on DNA synthesis in an in vitro replication system: initial quantitative structure-activity relationship studies and construction of a non-estrogen receptor pharmacophore” (J Med Chem, 1998)

Each compound was assayed on Nucleic Acid (assay: (§1) The compound was tested in vitro for its ability to initiate DNA replication). Settings: Homo sapiens.
Assay type: nucleic-acid assay
Procedure, shortened: (§2)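 Steroid dissolved in 100% ethanol, diluted with water (final ethanol ≤0.1%), tested at 10 nM in a HeLa cell extract in vitro replication system (extracts estrogen and progesterone receptor-negative) with plasmid template pX24 (hamster DHFR origin) or 30.4 (random human cDNA fragment). Compound preincubated with template DNA and precursor nucleotides, then remaining components added to start replication. DNA purified; synthesis measured by DpnI resistance assay with phosphoimager densitometry; expressed as % of untreated control, mean ± SD of at least two experiments.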

| Structure (SMILES) | DNA [%] |
| --- | --- |
| C[C@]12CC[C@@H]3c4ccc(O)cc4CC[C@H]3[C@@H]1C[C@@H](O)[C@@H]2O | 118 |
| C[C@]12CC[C@@H]3c4ccc(O)cc4CC[C@H]3[C@@H]1C[C@@H](O)C2=O | 150 |
| CC(=O)[C@H]1CC[C@H]2[C@@H]3CCC4=CC(=O)CC[C@]4(C)[C@H]3CC[C@]12C | 115 |
| C[C@]12CC[C@@H]3c4ccc(O)cc4CC[C@H]3[C@@H]1CCC2=O | 108 |
| COc1c(O)ccc2c1CC[C@@H]1[C@@H]2CC[C@]2(C)C(=O)CC[C@@H]12 | 53 |
| COc1ccc2c(c1OC)CC[C@@H]1[C@@H]2CC[C@]2(C)C(=O)CC[C@@H]12 | 63 |
| C[C@]12CC[C@@H]3c4cc(O)c(O)cc4CC[C@H]3[C@@H]1CCC2=O | 92 |

These compounds were tested on Nucleic Acid (assay: as §1). Settings: Homo sapiens.
Assay type: functional
Procedure, shortened: as §2

| Structure (SMILES) | DNA [%] |
| --- | --- |
| C[C@]12CC[C@@H]3c4ccc(O)cc4CC[C@H]3[C@@H]1C[C@@H](O)[C@@H]2O | 144 |
| C[C@]12CC[C@@H]3c4ccc(O)c(O)c4CCC3[C@@H]1CC[C@@H]2O (single isomer, unassigned) | 53 |
| C[C@]12CC[C@@H]3c4ccc(O)cc4CC[C@H]3[C@@H]1C[C@@H](O)[C@H]2O | 103 |
| C[C@]12CC[C@@H]3c4cc(O)c(O)cc4CCC3[C@@H]1CC[C@@H]2O (single isomer, unassigned) | 52 |
| C[C@]12CC[C@@H]3c4ccc(O)cc4CC[C@H]3[C@@H]1C[C@H](O)[C@H]2O | 200 |
| C[C@]12CC[C@@H]3c4ccc(O)cc4CC[C@H]3[C@@H]1CC(=O)[C@@H]2O | 99 |
| C[C@]12CC[C@H]3C(CCC4=CC(=O)CC[C@@]43C)[C@@H]1CC[C@@H]2O (single isomer, unassigned) | 72 |
